Measured values reported in ChEMBL document CHEMBL1153240, “Microwave assisted synthesis and in vitro cytotoxicities of substituted (Z)-2-amino-5-(1-benzyl-1H-indol-3-yl)methylene-1-methyl-1H-imidazol-4(5H)-ones against human tumor cell lines” (2010).

Assays:
Assay type in all cases: functional
SF-295 = assay: Cytotoxicity against human SF295 cells
In short: (§1)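 NCI 60-cell-line panel, five-dose response study. Effect is plotted against log10 drug concentration for each cell line. GI50 is the molar concentration giving a 50% reduction in net protein increase relative to control cells. LC50 is the concentration lethal to 50% of cells.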

M14 = assay: Cytotoxicity against human M14 cells; in short: as §1
NCI-H522 = assay: Cytotoxicity against human NCI-H522 cells; in short: as §1
NCI/ADR-RES = assay: Cytotoxicity against human NCI/ADR-RES cells; in short: as §1
SN12C = assay: Cytotoxicity against human SN12C cells; in short: as §1
OVCAR-8 = assay: Cytotoxicity against human OVCAR8 cells; in short: as §1
HCC 2998 = assay: Cytotoxicity against human HCC2998 cells; in short: as §1
[1] = Cytotoxicity against human Hs 578T cells; in short: as §1
KM12 = assay: Cytotoxicity against human KM12 cells; in short: as §1
NCI-H23 = assay: Cytotoxicity against human NCI-H23 cells; in short: as §1
SK-MEL-28 = assay: Cytotoxicity against human SK-MEL-28 cells; in short: as §1
SK-OV-3 = assay: Cytotoxicity against human SKOV3 cells; in short: as §1
NCI-H226 = assay: Cytotoxicity against human NCI-H226 cells; in short: as §1
SF-268 = assay: Cytotoxicity against human SF268 cells; in short: as §1
786-0 = assay: Cytotoxicity against human 786-0 cells; in short: as §1
SNB-19 = assay: Cytotoxicity against human SNB19 cells; in short: as §1
[2] = Cytotoxicity against human […] cells; in short: as §1
MDA-MB-231 = assay: Cytotoxicity against human MDA-MB-231 cells; in short: as §1
HCT-116 = assay: Cytotoxicity against human HCT116 cells; in short: as §1
NCI-H460 = assay: Cytotoxicity against human NCI-H460 cells; in short: as §1
SK-MEL-5 = assay: Cytotoxicity against human SK-MEL-5 cells; in short: as §1
CAKI-1 = assay: Cytotoxicity against human Caki1 cells; in short: as §1
BT-549 = assay: Cytotoxicity against human BT549 cells; in short: as §1
MDA-MB-468 = assay: Cytotoxicity against human MDA-MB-468 cells; in short: as §1
SF-539 = assay: Cytotoxicity against human SF539 cells; in short: as §1
SR = assay: Cytotoxicity against human SR cells; in short: as §1
CCRF-CEM = assay: Cytotoxicity against human CCRF-CEM cells; in short: as §1
OVCAR-3 = assay: Cytotoxicity against human OVCAR-3 cells; in short: as §1
T47D = assay: Cytotoxicity against human T47D cells
In short: (§2)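 NCI 60 human tumor cell line panel, five-dose dose-response study. Cytotoxic effect was plotted against log10 drug concentration for each cell line. GI50 is the molar concentration giving 50% reduction in net protein increase versus control cells. LC50 is the concentration lethal to 50% of cells.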

PC-3 = assay: Cytotoxicity against human PC3 cells; in short: as §1
HCT-15 = assay: Cytotoxicity against human HCT15 cells; in short: as §1
HT-29 = assay: Cytotoxicity against human HT-29 cells
In short: (§3)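 NCI 60-cell-line panel, five-concentration dose-response. Cytotoxic effect was plotted against log10 drug concentration for each line. GI50 is the molar concentration giving a 50% reduction in net protein increase relative to control cells. LC50 is the concentration lethal to 50% of cells. Both were read from the curves.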

HOP-92 = assay: Cytotoxicity against human HOP92 cells; in short: as §1
OVCAR-5 = assay: Cytotoxicity against human OVCAR5 cells; in short: as §1
SW-620 = assay: Cytotoxicity against human SW620 cells; in short: as §2
HOP-62 = assay: Cytotoxicity against human HOP62 cells; in short: as §1
OVCAR-4 = assay: Cytotoxicity against human OVCAR4 cells; in short: as §1
ACHN = assay: Cytotoxicity against human ACHN cells; in short: as §1
DU-145 = assay: Cytotoxicity against human DU145 cells; in short: as §1
RXF 393 = assay: Cytotoxicity against human RXF393 cells; in short: as §1
Malme-3M = assay: Cytotoxicity against human MALME-3M cells; in short: as §1
U-251 = assay: Cytotoxicity against human U251 cells; in short: as §2
SK-MEL-2 = assay: Cytotoxicity against human SK-MEL-2 cells; in short: as §1
EKVX = assay: Cytotoxicity against human EKVX cells; in short: as §1
NCI-H322M = assay: Cytotoxicity against human NCI-H322M cells; in short: as §1
UACC-257 = assay: Cytotoxicity against human UACC257 cells; in short: as §2
LOX IMVI = assay: Cytotoxicity against human LOXIMVI cells; in short: as §1
A498 = assay: Cytotoxicity against human A498 cells; in short: as §1
A549 = assay: Cytotoxicity against human A549 cells; in short: as §1
MCF7 = assay: Cytotoxicity against human MCF7 cells; in short: as §1
COLO 205 = assay: Cytotoxicity against human COLO205 cells; in short: as §3
UO-31 = assay: Cytotoxicity against human UO31 cells; in short: as §2
SNB-75 = assay: Cytotoxicity against human SNB75 cells; in short: as §1
MOLT-4 = assay: Cytotoxicity against human MOLT4 cells; in short: as §1
HL-60 = assay: Cytotoxicity against human HL60 cells; in short: as §1
K562 = assay: Cytotoxicity against human K562 cells; in short: as §1
IGROV-1 = assay: Cytotoxicity against human IGROV1 cells; in short: as §1
TK-10 = assay: Cytotoxicity against human TK10 cells; in short: as §2
MDA-MB-435 = assay: Cytotoxicity against human MDA-MB-435 cells; in short: as §3
[3] = read-out: LC50 (the source's name)

For CN1C(N)=NC(=O)/C1=C/c1cn(Cc2ccccc2Br)c2ccccc12, the GI50 (SF-295) was 4.96 µM, the CC50 (SF-295; [3]) was > 100 µM and the GI50 (M14) was 4.46 µM. The LC50 (M14) was 47.8 µM, the GI50 (NCI-H522) was 5.38 µM and the LC50 (NCI-H522) was > 100 µM. The GI50 (NCI/ADR-RES) was > 100 µM, the CC50 (NCI/ADR-RES; [3]) was > 100 µM and the GI50 (SN12C) was 6.07 µM. For the same molecule, the CC50 (SN12C; [3]) was 76.3 µM, the GI50 (OVCAR-8) was 10.1 µM and the CC50 (OVCAR-8; [3]) was > 100 µM. It also gave a GI50 (HCC 2998) of 6.95 µM, a CC50 (HCC 2998; [3]) of 47.2 µM and a GI50 [1] of 3.97 µM. For the same molecule, the LC50 [1] was > 100 µM, the GI50 (KM12) was 5.71 µM and the CC50 (KM12; [3]) was 50.8 µM. The GI50 (NCI-H23) was 8.07 µM, the LC50 (concentration lethal to 50% of cells) (NCI-H23) was 54.8 µM and the GI50 (SK-MEL-28) was 4.14 µM. For the same molecule, the CC50 (SK-MEL-28; [3]) was 38.4 µM, the GI50 (SK-OV-3) was 11.9 µM and the CC50 (SK-OV-3; [3]) was 49.9 µM. For the same molecule, the GI50 (NCI-H226) was 1.37 µM, the LC50 (NCI-H226) was 69.9 µM and the GI50 (SF-268) was 5.38 µM. For the same molecule, the CC50 (SF-268; [3]) was 59.8 µM, the GI50 (786-0) was 6.15 µM and the LC50 (786-0) was 46.2 µM. It also gave a GI50 (SNB-19) of 4.5 µM, a CC50 (SNB-19; [3]) of 43.8 µM and a GI50 [2] of 1.19 µM. For the same molecule, the LC50 (concentration lethal to 50% of cells) [2] was 65.9 µM, the GI50 (MDA-MB-231) was 4.07 µM and the LC50 (MDA-MB-231) was 46.7 µM. For the same molecule, the GI50 (HCT-116) was 2.42 µM, the CC50 (HCT-116; [3]) was 30.9 µM and the GI50 (NCI-H460) was 3.95 µM. The CC50 (NCI-H460; [3]) was 56.8 µM, the GI50 (SK-MEL-5) was 3.38 µM and the LC50 (SK-MEL-5) was 42.3 µM. For the same molecule, the GI50 (CAKI-1) was 68.1 µM, the CC50 (CAKI-1; [3]) was > 100 µM and the GI50 (BT-549) was 2.05 µM. For the same molecule, the CC50 (BT-549; [3]) was > 100 µM, the GI50 (MDA-MB-468) was 1.69 µM and the LC50 (MDA-MB-468) was 6.9 µM. The GI50 (SF-539) was 1.73 µM, the CC50 (SF-539; [3]) was 6.94 µM and the GI50 (SR) was 1.96 µM. The CC50 (SR; [3]) was 72.7 µM, the GI50 (CCRF-CEM) was 2.54 µM and the CC50 (CCRF-CEM; [3]) was 36.2 µM. It also gave a GI50 (OVCAR-3) of 1.95 µM, a CC50 (OVCAR-3; [3]) of 7.35 µM and a GI50 (T47D) of 1.68 µM. For the same molecule, the CC50 (T47D; [3]) was 13.1 µM, the GI50 (PC-3) was 10.4 µM and the CC50 (PC-3; [3]) was 48.1 µM. The GI50 (HCT-15) was 19.8 µM, the CC50 (HCT-15; [3]) was > 100 µM and the GI50 (HT-29) was 2.18 µM. The CC50 (HT-29; [3]) was 6.94 µM, the GI50 (HOP-92) was 2.98 µM and the CC50 (HOP-92; [3]) was 44.5 µM. For the same molecule, the GI50 (OVCAR-5) was 2.12 µM, the CC50 (OVCAR-5; [3]) was 29 µM and the GI50 (SW-620) was 3.68 µM. The CC50 (SW-620; [3]) was 43.3 µM, the GI50 (HOP-62) was 8.78 µM and the CC50 (HOP-62; [3]) was 51.2 µM. For the same molecule, the GI50 (OVCAR-4) was 2.41 µM, the CC50 (OVCAR-4; [3]) was 25.2 µM and the GI50 (ACHN) was 11.8 µM. For the same molecule, the CC50 (ACHN; [3]) was 59 µM, the GI50 (DU-145) was 82.1 µM and the CC50 (DU-145; [3]) was 68.8 µM. The GI50 (RXF 393) was 2.77 µM, the CC50 (RXF 393; [3]) was 53.7 µM and the GI50 (Malme-3M) was 3.3 µM. It also gave a CC50 (Malme-3M; [3]) of 73.8 µM, a GI50 (U-251) of 3.01 µM and a CC50 (U-251; [3]) of 66.2 µM. The GI50 (SK-MEL-2) was 5.73 µM, the CC50 (SK-MEL-2; [3]) was > 100 µM and the GI50 (EKVX) was 58.1 µM. For the same molecule, the CC50 (EKVX; [3]) was > 100 µM, the GI50 (NCI-H322M) was 11 µM and the CC50 (NCI-H322M; [3]) was > 100 µM. It also gave a GI50 (UACC-257) of 12.9 µM, an LC50 (UACC-257) of 66.9 µM and a GI50 (LOX IMVI) of 1.97 µM. It also gave an LC50 (LOX IMVI) of 9.37 µM, a GI50 (A498) of 13.9 µM and a CC50 (A498; [3]) of 53.1 µM. For the same molecule, the GI50 (A549) was 28.7 µM, the CC50 (A549; [3]) was > 100 µM and the GI50 (MCF7) was 2.25 µM. For the same molecule, the CC50 (MCF7; [3]) was 48.1 µM, the GI50 (COLO 205) was 2.21 µM and the CC50 (COLO 205; [3]) was 12.3 µM. The GI50 (UO-31) was 7.95 µM, the CC50 (UO-31; [3]) was > 100 µM and the GI50 (SNB-75) was 1.58 µM. The LC50 (concentration lethal to 50% of cells) (SNB-75) was 18.6 µM, the GI50 (MOLT-4) was 4.57 µM and the CC50 (MOLT-4; [3]) was > 100 µM. It also gave a GI50 (HL-60) of 1.85 µM, an LC50 (HL-60) of 21 µM and a GI50 (K562) of 2.45 µM. For the same molecule, the CC50 (K562; [3]) was 77.4 µM, the GI50 (IGROV-1) was 20 µM and the CC50 (IGROV-1; [3]) was > 100 µM. For the same molecule, the GI50 (TK-10) was 6.84 µM, the CC50 (TK-10; [3]) was > 100 µM and the GI50 (MDA-MB-435) was 4.97 µM. For the same molecule, the CC50 (MDA-MB-435; [3]) was 68.6 µM.
